Assay results reported in PMC8055291 (Journal of Inflammation Research, 2021).

What was measured:
Assay in all cases: SPR analysis
Format in all cases: binding
[1] = biological target: mitogen-activated protein kinase (MAPK1) (Homo sapiens, UniProt P28482); conditions: for kon: read-out: Ka (association rate constant); for koff: read-out: Kd (dissociation rate constant)
How it was run: (§1)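 Each protein was amine-coupled to the chip after NHS/EDC (1:1, v/v) activation, at 14,874 RU (MMP-9), 11,000 RU (MAPK1), 11,800 RU (NFKB1) and 11,000 RU (TNF-α). A reference channel was activated and blocked without protein. Analytes flowed at 30 μL/min, with 60 s association and 120 s dissociation. Curves were fitted with 1:1 Langmuir and steady-state affinity models to give Ka, Kd and KD.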

[2] = biological target: matrix metalloproteinase-9 (MMP-9) (Homo sapiens, UniProt P14780)
Chain of matrix metalloproteinase-9 (MMP-9) (P14780 94-707): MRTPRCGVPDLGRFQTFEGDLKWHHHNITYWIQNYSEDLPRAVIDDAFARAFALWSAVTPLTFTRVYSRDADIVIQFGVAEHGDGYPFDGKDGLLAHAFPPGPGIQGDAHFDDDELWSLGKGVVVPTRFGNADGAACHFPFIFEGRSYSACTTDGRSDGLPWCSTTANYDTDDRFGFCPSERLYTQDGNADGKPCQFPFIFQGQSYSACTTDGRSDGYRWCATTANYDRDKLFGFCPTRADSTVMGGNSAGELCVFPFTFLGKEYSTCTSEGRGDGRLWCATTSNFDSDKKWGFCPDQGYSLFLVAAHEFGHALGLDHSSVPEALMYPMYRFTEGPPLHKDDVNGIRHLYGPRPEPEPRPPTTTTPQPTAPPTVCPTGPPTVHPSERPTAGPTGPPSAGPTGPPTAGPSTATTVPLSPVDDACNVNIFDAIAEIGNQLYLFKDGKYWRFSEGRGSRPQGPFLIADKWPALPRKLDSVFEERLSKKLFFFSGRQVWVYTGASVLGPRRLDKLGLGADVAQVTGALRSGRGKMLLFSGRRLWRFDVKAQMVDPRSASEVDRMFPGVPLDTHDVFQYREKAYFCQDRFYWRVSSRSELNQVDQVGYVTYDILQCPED
How it was run: as §1

[3] = biological target: T1, nuclear factor kappa B (NFKB1) (Homo sapiens, UniProt P19838)
T1 sequence (P19838 1-968): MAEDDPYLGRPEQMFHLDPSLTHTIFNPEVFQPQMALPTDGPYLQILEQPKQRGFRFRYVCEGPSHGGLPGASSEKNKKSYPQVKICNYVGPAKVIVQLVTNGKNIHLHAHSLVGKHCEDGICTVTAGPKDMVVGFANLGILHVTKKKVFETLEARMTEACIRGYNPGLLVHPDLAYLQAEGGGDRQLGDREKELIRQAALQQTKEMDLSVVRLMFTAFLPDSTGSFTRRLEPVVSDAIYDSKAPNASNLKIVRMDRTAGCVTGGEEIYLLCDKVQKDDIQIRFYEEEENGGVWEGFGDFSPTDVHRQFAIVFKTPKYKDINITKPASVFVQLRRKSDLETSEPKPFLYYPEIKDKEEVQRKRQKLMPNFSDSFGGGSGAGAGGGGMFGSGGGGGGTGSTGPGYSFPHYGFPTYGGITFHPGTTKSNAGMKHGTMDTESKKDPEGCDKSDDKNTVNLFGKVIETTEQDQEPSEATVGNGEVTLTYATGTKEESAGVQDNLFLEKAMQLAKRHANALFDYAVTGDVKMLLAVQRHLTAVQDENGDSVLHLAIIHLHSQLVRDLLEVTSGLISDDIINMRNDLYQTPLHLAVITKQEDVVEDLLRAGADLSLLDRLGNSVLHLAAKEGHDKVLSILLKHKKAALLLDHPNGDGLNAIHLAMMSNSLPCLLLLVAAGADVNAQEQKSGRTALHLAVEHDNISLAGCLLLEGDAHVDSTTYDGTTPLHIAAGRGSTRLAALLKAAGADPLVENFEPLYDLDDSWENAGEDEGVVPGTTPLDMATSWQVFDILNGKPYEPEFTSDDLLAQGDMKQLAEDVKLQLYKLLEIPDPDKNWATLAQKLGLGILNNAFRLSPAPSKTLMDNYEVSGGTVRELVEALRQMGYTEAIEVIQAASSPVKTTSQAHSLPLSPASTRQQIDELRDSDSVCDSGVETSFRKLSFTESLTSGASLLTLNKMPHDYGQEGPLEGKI
How it was run: as §1

[4] = biological target: tumor necrosis factor (TNF-α) (Homo sapiens, UniProt P01375)
Chain of tumor necrosis factor (TNF-α) (P01375 77-233 limits assumed): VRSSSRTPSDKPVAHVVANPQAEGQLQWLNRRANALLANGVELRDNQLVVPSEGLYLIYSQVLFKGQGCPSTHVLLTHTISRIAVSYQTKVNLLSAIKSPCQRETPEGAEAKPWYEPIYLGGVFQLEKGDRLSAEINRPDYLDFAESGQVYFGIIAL
How it was run: as §1

Chain of mitogen-activated protein kinase (MAPK1) (P28482 whole entry): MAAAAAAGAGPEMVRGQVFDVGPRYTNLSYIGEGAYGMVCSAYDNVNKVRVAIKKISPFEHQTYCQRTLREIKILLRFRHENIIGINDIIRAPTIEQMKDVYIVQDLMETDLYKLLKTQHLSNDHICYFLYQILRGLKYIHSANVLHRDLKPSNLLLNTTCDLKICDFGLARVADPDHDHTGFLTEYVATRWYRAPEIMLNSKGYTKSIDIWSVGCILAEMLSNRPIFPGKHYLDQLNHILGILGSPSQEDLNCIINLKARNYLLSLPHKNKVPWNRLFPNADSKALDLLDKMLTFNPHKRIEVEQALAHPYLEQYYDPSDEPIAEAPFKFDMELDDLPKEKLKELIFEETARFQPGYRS

Row | SMILES | Kd [1] [µM] | kon [1] [M⁻¹ s⁻¹] | koff [1] [s⁻¹] | Kd [2] [µM] | other results
1 | O=C1C[C@@H](c2ccc(O[C@@H]3O[C@H](CO)[C@@H](O)[C@H](O)[C@H]3O)cc2)Oc2cc(O)ccc21 [Liquiritin] | 382 | 258 | 0.0984 | 105 | kon ([2]; read-out: Ka (association rate constant)): 251 M⁻¹ s⁻¹; koff ([2]; read-out: Kd (dissociation rate constant)): 0.0264 s⁻¹
2 | COc1cc2c(cc1CC=C(C)C)C(=O)C[C@@H](c1ccc(O)cc1)O2 [Bavachinin A] | 6.05 | – | – | – | –
3 | COc1ccc(-c2coc3cc(O[C@@H]4O[C@H](CO)[C@@H](O)[C@H](O)[C@H]4O)ccc3c2=O)cc1 [Ononin] | 41.4 | – | – | – | –
4 | CC(C)=CCc1cc2c(cc1O)O[C@H](c1ccc(O)cc1)CC2=O [Bavachin] | 26.6 | 9290 | 0.247 | – | –
5 | COc1ccc(-c2coc3cc(O)ccc3c2=O)cc1 [Formononetin] | – | – | – | – | Kd [3]: 32.5 µM
6 | O=C(/C=C/c1ccc(O[C@@H]2O[C@H](CO)[C@@H](O)[C@H](O)[C@H]2O)cc1)c1ccc(O)cc1O [Isoliquiritin] | – | – | – | 2.7 | Kd [4]: 3.6 µM
